Measurements from ChEMBL document CHEMBL1131139, “Synthesis and antibacterial activity of ketolides (6-O-methyl-3-oxoerythromycin derivatives): a new class of antibacterials highly potent against macrolide-resistant and -susceptible respiratory pathogens” (1998).
≈ marks a conversion by molar mass, not a printed value.

Columns and labels:
Type in all cases: functional
[1] = system: Streptococcus pneumoniae; experiment: In vitro inhibitory activity against Streptococcus pneumoniae (032UC1)
In short: (§1)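 Two-fold agar dilution on Mueller-Hinton agar (pH 7.4). Inoculum from overnight plate cultures suspended in Mueller-Hinton broth, adjusted to 10^9 CFU/mL, diluted 1:200 and spotted by multipoint inoculator at about 10^4 CFU/spot. Plates incubated 37 °C for 20 h. MIC taken as lowest concentration with no visible growth.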

[2] = system: Staphylococcus aureus; experiment: In vitro inhibitory activity against Staphylococcus aureus (011UC4); in short: as §1
[3] = system: Haemophilus influenzae; experiment: In vitro inhibitory activity against Haemophilus influenzae (351HT3); in short: as §1
[4] = system: Streptococcus pyogenes; experiment: In vitro inhibitory activity against Streptococcus pyogenes (02A1UC1); in short: as §1
[5] = system: Staphylococcus aureus; experiment: In vitro inhibitory activity against Staphylococcus aureus (EryRi 011GO25i); in short: as §1
[6] = system: Streptococcus pneumoniae; experiment: In vitro inhibitory activity against Streptococcus pneumoniae (EryRi 030SJ5i); in short: as §1
[7] = system: Staphylococcus epidermidis; experiment: In vitro inhibitory activity against Staphylococcus epidermidis (EryRi 012GO11i); in short: as §1
[8] = system: Haemophilus influenzae; experiment: In vitro inhibitory activity against Haemophilus influenzae (351CB12); in short: as §1
[9] = system: Escherichia coli; experiment: In vitro inhibitory activity against Escherichia coli (250 UC5); in short: as §1
[10] = system: Streptococcus pneumoniae; experiment: In vitro inhibitory activity against Streptococcus pneumoniae (EryRc 030SJ1); in short: as §1
[11] = system: Staphylococcus aureus; experiment: In vitro inhibitory activity against Staphylococcus aureus (EryRc 011CB20); in short: as §1

SMILES | MIC [1] | MIC [2] | MIC [3] | MIC [4] | MIC [5] | MIC [6] | MIC [7] | MIC [8] | MIC [9] | MIC [10] | MIC [11]
CC[C@H]1OC(=O)[C@H](C)C(=O)[C@H](C)[C@@H](O[C@@H]2O[C@H](C)C[C@H](N(C)C)[C@H]2O)[C@](C)(OC)C[C@@H](C)C(=O)[C@@H](C)[C@H]2N(NCCCc3ccnc4c(OC)cccc34)C(=O)O[C@]12C | 0.02 µg/mL (≈ 0.0242 µM) | 0.04 µg/mL (≈ 0.0484 µM) | 0.6 µg/mL (≈ 0.725 µM) | 0.02 µg/mL (≈ 0.0242 µM) | 0.15 µg/mL (≈ 0.181 µM) | 0.15 µg/mL (≈ 0.181 µM) | 0.15 µg/mL (≈ 0.181 µM) | 1.2 µg/mL (≈ 1.45 µM) | 40 µg/mL (≈ 48.4 µM) | 2.5 µg/mL (≈ 3.02 µM) | 40 µg/mL (≈ 48.4 µM)
CC[C@H]1OC(=O)[C@H](C)C(=O)[C@H](C)[C@@H](O[C@@H]2O[C@H](C)C[C@H](N(C)C)[C@H]2O)[C@](C)(OC)C[C@@H](C)C(=O)[C@H](C)[C@H]2N(CCOCc3ccccc3)C(=O)O[C@]12C | 0.02 µg/mL (≈ 0.0268 µM) | 0.04 µg/mL (≈ 0.0536 µM) | 1.2 µg/mL (≈ 1.61 µM) | 0.02 µg/mL (≈ 0.0268 µM) | 0.08 µg/mL (≈ 0.107 µM) | 0.3 µg/mL (≈ 0.402 µM) | 0.15 µg/mL (≈ 0.201 µM) | 0.6 µg/mL (≈ 0.803 µM) | 40 µg/mL (≈ 53.6 µM) | 5 µg/mL (≈ 6.69 µM) | 40 µg/mL (≈ 53.6 µM)
C#CCNCCO/N=C1\[C@H](C)C[C@@](C)(OC)[C@H](O[C@@H]2O[C@H](C)C[C@H](N(C)C)[C@H]2O)[C@@H](C)C(=O)[C@@H](C)C(=O)O[C@H](CC)[C@@](C)(O)[C@H](O)[C@H]1C | 2.5 µg/mL (≈ 3.66 µM) | 0.3 µg/mL (≈ 0.439 µM) | 20 µg/mL (≈ 29.2 µM) | 0.08 µg/mL (≈ 0.117 µM) | 5 µg/mL (≈ 7.31 µM) | 40 µg/mL (≈ 58.5 µM) | 0.3 µg/mL (≈ 0.439 µM) | 10 µg/mL (≈ 14.6 µM) | 40 µg/mL (≈ 58.5 µM) | 5 µg/mL (≈ 7.31 µM) | 40 µg/mL (≈ 58.5 µM)
CC[C@H]1OC(=O)[C@H](C)C(=O)[C@H](C)[C@@H](O[C@@H]2O[C@H](C)C[C@H](N(C)C)[C@H]2O)[C@](C)(OC)C[C@@H](C)/C(=N\OCCN2CCOCC2)[C@H](C)[C@@H](O)[C@]1(C)O | 40 µg/mL (≈ 55.9 µM) | 1.2 µg/mL (≈ 1.68 µM) | 40 µg/mL (≈ 55.9 µM) | 0.15 µg/mL (≈ 0.21 µM) | 10 µg/mL (≈ 14 µM) | 20 µg/mL (≈ 27.9 µM) | 2.5 µg/mL (≈ 3.49 µM) | 40 µg/mL (≈ 55.9 µM) | 40 µg/mL (≈ 55.9 µM) | 5 µg/mL (≈ 6.98 µM) | 40 µg/mL (≈ 55.9 µM)

The remaining molecules from weak to strong by MIC [1], led by results:

MIC [1] | MIC [2] | MIC [3] | MIC [4] | MIC [5] | MIC [6] | MIC [7] | MIC [8] | MIC [9] | MIC [10] | MIC [11] | SMILES
40 µg/mL (≈ 59.1 µM) | 40 µg/mL (≈ 59.1 µM) | 40 µg/mL (≈ 59.1 µM) | 40 µg/mL (≈ 59.1 µM) | 40 µg/mL (≈ 59.1 µM) | 40 µg/mL (≈ 59.1 µM) | 40 µg/mL (≈ 59.1 µM) | 40 µg/mL (≈ 59.1 µM) | 40 µg/mL (≈ 59.1 µM) | 40 µg/mL (≈ 59.1 µM) | 40 µg/mL (≈ 59.1 µM) | CC[C@H]1OC(=O)[C@H](C)[C@@]2(O)O[C@@](C)(C[C@@H](C)/C(=N\OCOCCOC)[C@H](C)[C@@H](O)[C@]1(C)O)[C@H](O[C@@H]1O[C@H](C)C[C@H](N(C)C)[C@H]1O)[C@H]2C
0.3 µg/mL (≈ 0.398 µM) | 0.3 µg/mL (≈ 0.398 µM) | 5 µg/mL (≈ 6.63 µM) | 0.04 µg/mL (≈ 0.0531 µM) | 2.5 µg/mL (≈ 3.32 µM) | 20 µg/mL (≈ 26.5 µM) | 1.2 µg/mL (≈ 1.59 µM) | 5 µg/mL (≈ 6.63 µM) | 40 µg/mL (≈ 53.1 µM) | 40 µg/mL (≈ 53.1 µM) | 40 µg/mL (≈ 53.1 µM) | CC[C@H]1OC(=O)[C@H](C)C(=O)[C@H](C)[C@@H](O[C@@H]2O[C@H](C)C[C@H](N(C)C)[C@H]2O)[C@](C)(OC)C[C@@H](C)/C(=N\OCCNCCCn2ccnc2)[C@H](C)[C@@H](O)[C@]1(C)O
0.3 µg/mL (≈ 0.437 µM) | 1.2 µg/mL (≈ 1.75 µM) | 20 µg/mL (≈ 29.2 µM) | 0.3 µg/mL (≈ 0.437 µM) | 5 µg/mL (≈ 7.29 µM) | 0.08 µg/mL (≈ 0.117 µM) | 2.5 µg/mL (≈ 3.64 µM) | 2.5 µg/mL (≈ 3.64 µM) | 40 µg/mL (≈ 58.3 µM) | 40 µg/mL (≈ 58.3 µM) | 40 µg/mL (≈ 58.3 µM) | CC[C@H]1OC(=O)[C@H](C)C(=O)[C@H](C)[C@@H](O[C@@H]2O[C@H](C)C[C@H](N(C)C)[C@H]2O)[C@](C)(OC)C[C@@H](C)/C(=N\O[C@H]2CCCNC2)[C@H](C)[C@@H](O)[C@]1(C)O
0.08 µg/mL (≈ 0.0995 µM) | 0.3 µg/mL (≈ 0.373 µM) | 5 µg/mL (≈ 6.22 µM) | 0.08 µg/mL (≈ 0.0995 µM) | 0.6 µg/mL (≈ 0.746 µM) | 0.3 µg/mL (≈ 0.373 µM) | 0.6 µg/mL (≈ 0.746 µM) | 0.6 µg/mL (≈ 0.746 µM) | 40 µg/mL (≈ 49.7 µM) | 1.2 µg/mL (≈ 1.49 µM) | 40 µg/mL (≈ 49.7 µM) | CC[C@H]1OC(=O)[C@H](C)C(=O)[C@H](C)[C@@H](O[C@@H]2O[C@H](C)C[C@H](N(C)C)[C@H]2O)[C@](C)(OC)C[C@@H](C)/C(=N\OC2CCCN(CCCc3ccccc3)C2)[C@H](C)[C@@H](O)[C@]1(C)O (some centres undefined)
0.02 µg/mL (≈ 0.0242 µM) | 0.04 µg/mL (≈ 0.0484 µM) | 1.2 µg/mL (≈ 1.45 µM) | 0.02 µg/mL (≈ 0.0242 µM) | 0.08 µg/mL (≈ 0.0967 µM) | 0.02 µg/mL (≈ 0.0242 µM) | 0.08 µg/mL (≈ 0.0967 µM) | 2.5 µg/mL (≈ 3.02 µM) | 40 µg/mL (≈ 48.4 µM) | 0.08 µg/mL (≈ 0.0967 µM) | 40 µg/mL (≈ 48.4 µM) | CC[C@H]1OC(=O)[C@H](C)C(=O)[C@H](C)[C@@H](O[C@@H]2O[C@H](C)C[C@H](N(C)C)[C@H]2O)[C@](C)(OC)C[C@@H](C)C(=O)[C@H](C)[C@H]2N(NCCCc3ccnc4ccc(OC)cc34)C(=O)O[C@]12C
